Active and inactive are the calls of the source. No cut-off for these calls is given here.
Experiments:
[1] = biological target: T1, Alpha-1A adrenergic receptor (Homo sapiens, UniProt P35348); experiment: Binding affinity to adrenergic alpha1A receptor (unknown origin)
T1 sequence (P35348 whole entry): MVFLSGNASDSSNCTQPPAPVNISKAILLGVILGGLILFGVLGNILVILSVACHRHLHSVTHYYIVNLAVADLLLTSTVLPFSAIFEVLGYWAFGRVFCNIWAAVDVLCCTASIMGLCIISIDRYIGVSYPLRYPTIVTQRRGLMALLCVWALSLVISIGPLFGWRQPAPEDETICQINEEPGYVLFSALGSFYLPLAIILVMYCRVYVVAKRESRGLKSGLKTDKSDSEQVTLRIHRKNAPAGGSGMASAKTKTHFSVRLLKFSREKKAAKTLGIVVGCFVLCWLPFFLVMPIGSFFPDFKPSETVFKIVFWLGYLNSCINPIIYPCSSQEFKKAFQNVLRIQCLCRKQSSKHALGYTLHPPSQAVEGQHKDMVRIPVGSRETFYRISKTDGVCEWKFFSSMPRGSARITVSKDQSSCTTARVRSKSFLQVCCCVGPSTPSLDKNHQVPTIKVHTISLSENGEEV

[2] = tested on: Mus musculus; experiment: Antiobesity activity in B6.V/J ob/ob mouse assessed as change in lung weight at 5 mg/kg, po bid measured after 14 days (reference value: 0.143 +/- 0.013 g); type: functional
[3] = tested on: Mus musculus; experiment: Antiobesity activity in B6.V/J ob/ob mouse assessed as change in spleen weight at 25 mg/kg, po bid measured after 14 days (reference value: 0.097 +/- 0.052 g); type: functional
[4] = tested on: Mus musculus; experiment: Antiobesity activity in B6.V/J ob/ob mouse assessed as inhibition of food intake at 25 mg/kg, ip measured up to 6 hrs relative to vehicle-treated control; type: functional; conditions: route intraperitoneal
Summary of the method: (§1)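 Male mice were acclimated 1 week at 23 ± 3 °C and 50 ± 20% humidity, then fasted 24 h. They were dosed once intraperitoneally with vehicle or compound: 50 mg/kg in C57BL/6, or 12.5, 25 or 50 mg/kg in B6.V-Lep^ob/J. Food intake was measured at 2, 6 and 12 h versus vehicle control.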

[5] = tested on: Mus musculus; experiment: Antiobesity activity in B6.V/J ob/ob mouse assessed as inhibition of body weight gain at 50 mg/kg, ip measured after 12 hrs relative to vehicle-treated control; type: functional; conditions: route intraperitoneal
[6] = tested on: Mus musculus; experiment: Antiobesity activity in B6.V/J ob/ob mouse assessed as change in spleen weight at 5 mg/kg, po bid measured after 14 days (reference value: 0.097 +/- 0.052 g); type: functional
[7] = biological target: 5-hydroxytryptamine receptor 6 (Homo sapiens, UniProt P50406); experiment: Displacement of [3H]-LSD from human recombinant 5HT-6 receptor expressed in CHOK1 cell membranes after 60 mins; design: species or system CHO-K1
Summary of the method: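 CHO-K1 membranes expressing human 5-HT6 incubated with 1 nM [3H]LSD for 60 min at 27 °C in 50 mM Tris-HCl pH 7.4 containing 4 mM CaCl2 and 0.1% ascorbic acid. Terminated by filtration on glass-fiber filters presoaked in 0.5% PEI. Methiothepin defined nonspecific binding.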

[8] = biological target: D(3) dopamine receptor (Homo sapiens, UniProt P35462); experiment: Displacement of [3H]-methylspiperone from dopamine D3 receptor (unknown origin) after 30 mins
Summary of the method: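 Receptor membranes incubated at 27 °C, 60 min for D2L and 30 min for D3, with [3H]methylspiperone (0.2 nM for D2L, 0.25 nM for D3) and test compound at a range of concentrations. Buffer was 50 mM Tris-HCl pH 7.4, 10 mM MgCl2, 1 mM EDTA, 120 mM NaCl. Nonspecific binding defined with haloperidol (D2) or GR103691 (D3). IC50 obtained by nonlinear regression.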

[9] = tested on: Mus musculus; experiment: Antiobesity activity in B6.V/J ob/ob mouse assessed as […] at 25 mg/kg, ip measured after 12 hrs relative to vehicle-treated control; type: functional; conditions: route intraperitoneal
[10] = AUC (0 to infinity) in Sprague-Dawley rat at 10 mg/kg, po; type: ADME, organism-based; design: time infinity, dose 10 mg/kg, route oral; conditions: plasma
[11] = biological target: T2, 5-hydroxytryptamine receptor 2C (Homo sapiens, UniProt P28335); experiment: Displacement of [3H]-mesulergine from human recombinant 5HT-2C receptor expressed in CHOK1 cell membranes after 30 mins; design: species or system CHO-K1
T2 sequence (P28335 whole entry): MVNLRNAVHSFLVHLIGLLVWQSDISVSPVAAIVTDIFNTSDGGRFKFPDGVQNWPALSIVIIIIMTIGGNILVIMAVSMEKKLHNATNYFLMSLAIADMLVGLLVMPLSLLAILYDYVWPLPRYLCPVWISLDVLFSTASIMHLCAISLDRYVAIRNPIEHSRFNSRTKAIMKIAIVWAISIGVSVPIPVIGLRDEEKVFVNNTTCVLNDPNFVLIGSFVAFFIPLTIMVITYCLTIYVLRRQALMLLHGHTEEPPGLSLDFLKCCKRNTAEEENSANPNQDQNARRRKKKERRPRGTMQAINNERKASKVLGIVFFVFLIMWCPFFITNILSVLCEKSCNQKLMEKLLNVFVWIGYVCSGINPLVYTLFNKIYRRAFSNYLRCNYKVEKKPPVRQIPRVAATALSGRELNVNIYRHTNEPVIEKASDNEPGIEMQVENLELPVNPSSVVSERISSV
Summary of the method: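 Frozen CHO-K1 membranes expressing recombinant human 5-HT2C incubated with 1 nM [3H]mesulergine in 50 mM Tris-HCl pH 7.4 containing 0.1% ascorbic acid and pargyline. Mianserin defined nonspecific binding.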

[12] = biological target: T3, Alpha-2A adrenergic receptor (Homo sapiens, UniProt P08913); experiment: Binding affinity to adrenergic alpha2A receptor (unknown origin)
T3 sequence (P08913 whole entry): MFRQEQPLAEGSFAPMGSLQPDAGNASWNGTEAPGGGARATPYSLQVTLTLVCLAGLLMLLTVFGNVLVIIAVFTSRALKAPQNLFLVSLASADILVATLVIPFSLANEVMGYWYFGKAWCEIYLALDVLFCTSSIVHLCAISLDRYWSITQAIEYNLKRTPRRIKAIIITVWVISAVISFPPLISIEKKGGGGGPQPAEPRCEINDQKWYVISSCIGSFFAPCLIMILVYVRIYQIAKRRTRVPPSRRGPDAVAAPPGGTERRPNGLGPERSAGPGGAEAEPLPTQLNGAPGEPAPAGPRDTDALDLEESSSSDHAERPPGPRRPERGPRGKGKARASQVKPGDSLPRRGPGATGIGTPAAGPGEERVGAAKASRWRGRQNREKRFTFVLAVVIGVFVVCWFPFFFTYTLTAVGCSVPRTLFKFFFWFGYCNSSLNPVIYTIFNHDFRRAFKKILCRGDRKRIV

[13] = tested on: Mus musculus; experiment: Antiobesity activity in B6.V/J ob/ob mouse assessed as change in lung weight at 50 mg/kg, po bid measured after 14 days (reference value: 0.143 +/- 0.013 g); type: functional
[14] = tested on: Mus musculus; experiment: Antiobesity activity in B6.V/J ob/ob mouse assessed as inhibition of food intake at 25 mg/kg, ip measured up to 2 hrs relative to vehicle-treated control; type: functional; conditions: route intraperitoneal; summary of the method: as §1
[15] = tested on: Mus musculus; experiment: Antiobesity activity in B6.V/J ob/ob mouse assessed as reduction of body weight gain at 50 mg/kg, po qd measured after 14 days; type: functional, organism-based; design: dose 50 mg/kg
Summary of the method: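 Male ob/ob mice (B6.V-Lep^ob/J) received oral doses once daily for 14 days, with vehicle control. Food intake and body weight gain were followed.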

5-hydroxytryptamine receptor 6, sequence (P50406 whole entry): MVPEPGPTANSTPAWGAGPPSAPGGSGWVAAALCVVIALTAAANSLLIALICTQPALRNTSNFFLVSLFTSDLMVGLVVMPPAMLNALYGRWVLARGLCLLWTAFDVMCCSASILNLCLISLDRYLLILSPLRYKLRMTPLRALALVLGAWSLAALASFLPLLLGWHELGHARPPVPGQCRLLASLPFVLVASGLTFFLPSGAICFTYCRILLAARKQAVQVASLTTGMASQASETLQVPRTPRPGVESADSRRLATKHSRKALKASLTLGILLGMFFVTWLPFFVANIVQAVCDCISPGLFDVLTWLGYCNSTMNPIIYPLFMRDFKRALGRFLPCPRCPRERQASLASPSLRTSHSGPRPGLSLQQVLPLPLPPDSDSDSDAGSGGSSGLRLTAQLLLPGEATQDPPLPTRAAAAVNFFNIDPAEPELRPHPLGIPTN
D(3) dopamine receptor, sequence (P35462 whole entry): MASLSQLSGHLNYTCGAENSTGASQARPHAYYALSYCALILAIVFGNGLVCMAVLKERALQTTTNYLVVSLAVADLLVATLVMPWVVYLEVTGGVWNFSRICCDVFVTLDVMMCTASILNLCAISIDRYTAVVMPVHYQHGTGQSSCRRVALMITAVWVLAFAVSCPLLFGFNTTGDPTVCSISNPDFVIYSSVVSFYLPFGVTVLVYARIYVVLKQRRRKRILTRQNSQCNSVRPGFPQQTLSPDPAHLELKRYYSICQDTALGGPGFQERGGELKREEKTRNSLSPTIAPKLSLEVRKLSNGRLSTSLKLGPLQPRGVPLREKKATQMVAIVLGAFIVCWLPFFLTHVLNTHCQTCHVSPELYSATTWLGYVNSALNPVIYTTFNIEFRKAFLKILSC

Compound: Cl.Clc1cccc(Nc2nc(Cc3ccccc3)nc3c2CCNCC3)c1
- IC50 [1]: > 10000 nM
- Activity [2]: 0.124 g
- Activity [3]: 0.111 g
- inhibition in vivo at 25 mg/kg [4]: 90.2%
- inhibition in vivo at 50 mg/kg [5]: 80.2%
- Activity [6]: 0.057 g
- IC50 [7]: 21.8 nM
- IC50 [8]: 807 nM
- inhibition in vivo at 25 mg/kg [9]: 51.1%
- AUC(0-inf) [10]: 1050 ng·h/mL
- IC50 [11]: 2.3 nM
- IC50 [12]: > 10000 nM
- Activity [13]: 0.14 g
- inhibition in vivo at 25 mg/kg [14]: 99.8%
- Activity [15]: inactive

From ChEMBL document CHEMBL2390866, “Novel pyrimidoazepine analogs as serotonin 5-HT(2A) and 5-HT(2C) receptor ligands for the treatment of obesity” (Eur J Med Chem, 2013)
